S100A4 inh HTS = inhibitors of human S100A4 binding to myosin IIA peptide; P26447; S100A4/TAMRA-MyoIIA peptide fluorescence polarization; inhibition, % at 10.7 µM; hit rate 0.14% among 360,000; AID 652163;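 active = mean inhibition of at least 70% across replicates, with every replicate also reaching that level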
Target sequence (P26447 whole entry, looked up): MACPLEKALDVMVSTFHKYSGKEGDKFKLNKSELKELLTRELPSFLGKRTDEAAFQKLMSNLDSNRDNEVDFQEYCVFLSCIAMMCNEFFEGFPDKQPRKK
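Test system – S100A4 monomer (human) · Compound – single-point compound testing · Schedule – 5 min incubation before reading · Probe or stimulus – TAMRA-labelled myosin IIA heavy-chain peptide probe, 5 nM · Benchmarks – neutral control DMSO, positive control TFP · Medium – Calcium-containing HEPES buffer, pH 7.2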
rRNA inh HTS = inhibitors of bacterial rRNA selective over humanized ribosomes. hit rate 1.6% among 350,000. GFP signal change (wild-type ribosome), % (no concentration beside the values). E. coli WT GFP vs humanized-ribosome RFP mutants, fluorescence, 24 h; active compounds read low; DMSO median 0, no signal -100;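 active = significant combined selectivity score with lowered wild-type GFP, culture density cut under 30%, mutant RFP and density less affected; inactive = any of these conditions unmet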
ERAP1 HTS inh = blocks human ERAP1 aminopeptidase activity. Q9NZ08. recombinant ERAP1, Leu-AMC fluorescence, 60 min. inhibition, % at 10.7 µM. hit rate 0.15% among 340,000. AID 652197;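 active = mean replicate inhibition of at least 30%, or all replicates individually reaching that 30% level; inactive = mean below 30% and not every replicate reaching it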;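 note: 0% = neutral control wells and 100% = L-leucinethiol positive control wells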
F508del corr = CFTR F508del correction in bronchial cells; CFBE cells, YFP halide quenching; stimulated with forskolin plus potentiator P3; % fluorescence drop versus neutral controls; activity (quench increase), % at 7.58 µM; hit rate 0.36% among 350,000; AID 720511;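 active = mean added fluorescence quench of at least 8% versus neutral control, with both replicates also reaching 8%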;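 note: cells transiently co-express mutant CFTR-F508del with the halide-sensitive YFP; corrector assay measuring rescue of mutant channel to the surface after 24 h compound exposure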
SIRT5 inh = inhibitors of human sirtuin-5 desuccinylase; Q9NXA8; Purified SirT5, succinyl-peptide AMC, trypsin-coupled fluorescence; inhibition, % at 15 µM; hit rate 1.1% among 330,000; AID 652115; in the data active = inhibition above about 15%
Target sequence (Q9NXA8 whole entry, looked up): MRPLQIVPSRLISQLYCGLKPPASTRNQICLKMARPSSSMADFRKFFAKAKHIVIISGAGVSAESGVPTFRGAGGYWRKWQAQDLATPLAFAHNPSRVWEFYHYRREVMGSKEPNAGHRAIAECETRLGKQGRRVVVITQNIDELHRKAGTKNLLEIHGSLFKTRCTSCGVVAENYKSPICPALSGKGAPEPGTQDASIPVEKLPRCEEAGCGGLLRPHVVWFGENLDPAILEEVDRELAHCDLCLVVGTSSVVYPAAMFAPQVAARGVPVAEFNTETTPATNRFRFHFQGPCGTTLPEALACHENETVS
* = called active by the depositor; / = no result shown. Most compounds without a hit are left out; they make up all but 3.1% or so of the library.

SMILES	S100A4 inh HTS	rRNA inh HTS	ERAP1 HTS inh	F508del corr	SIRT5 inh
CCc1c(C)c2cc(Cl)c(O)c(CN(CC)CC)c2oc1=O	-2	-9	85*	0	-194
COc1ccc(-n2c(-c3ccc(Cl)cc3)c[n+]3c2CCCCC3)cc1	-4	-32*	/	4	-3
CCOC(=O)c1cc2sccc2n1CCCN1C(=O)c2ccccc2C1=O	0	-28*	-3	-1	1
N#Cc1cccc(-c2ccc3c(c2)[C@H]2[C@H](CCN2C(=O)CN2CCOCC2)[C@H](CO)N3)c1	/	14	/	3	/
COC(=O)c1cc(C(=O)OC)[nH]n1	0	12	6	2	16*
C[C@H](NC(=O)N(C)C[C@@H]1OCc2ccccc2-c2ccccc2C(=O)N([C@@H](C)CO)C[C@H]1C)c1ccccc1	-6	0	-1	1	3
CN(C)c1ccc(C=NNc2ccccn2)c(Cl)c1	0	1	-2	-4	17*
CN(C(=O)COC(=O)c1cnc(Cl)c(Cl)c1)C1CCCCC1	2	-14*	4	-1	-2
O=C(COn1nnc2ccc(C(F)(F)F)cc21)Nc1c(Cl)cccc1Cl	12	-25*	0	1	0
CCCCNS(=O)(=O)c1ccc2nc(SCC(=O)c3ccccc3OC)[nH]c2c1	-4	-45*	-6	-4	-5
O=C(CC1c2cc(F)ccc2C=C(c2ccsc2)N1c1ccc(C#CCCO)cc1)c1ccco1 (stereo not given)	-2	8	3	-1	17*
O=[N+]([O-])c1cccc(/C=C/c2ccccn2)c1	-1	2	-2	0	24*
COc1ccc(NC(=O)N(C)C[C@@H]2Oc3ccc(NC(=O)CCN4CCOCC4)cc3CC(=O)N([C@H](C)CO)C[C@@H]2C)cc1	-11	1	3	-1	-1
C[C@@H](O)C#Cc1ccc2c(c1)O[C@H](CN(C)Cc1ccccc1)[C@@H](C)CN([C@@H](C)CO)S2(=O)=O	-10	-12	-4	-2	3
O=C(C1CCCCC1)N1C[C@@H]2[C@H](c3ccccc31)[C@@H](CO)N2C(=O)c1ccccc1	-11	-3	0	-2	0
CCOc1ccc(N2C(=O)CC(Sc3nc(O)c(CC)c(=O)[nH]3)C2=O)cc1 (stereo not given)	-5	-39*	-1	-1	-1
COC(=O)[C@@]1(Cc2ccccc2)[C@H]2C(=O)N(C)C(=O)[C@H]2[C@H]2CN=C(SCc3ccccc3)N21	3	-16*	0	2	-4
O=C(CSc1nnc(C2CC2)n1C1CC1)c1ccc(Br)s1	-8	-28*	2	-1	0
O=C(C1CCCCC1)N1C[C@H](n2cc(-c3ccc(F)cc3)nn2)[C@@H](O)C[C@@H]1c1ccccc1	-1	5	-6	3	2
COc1cc(OC)c(OC)cc1/C=C1\CC(C)C/C(=C\c2cc(OC)c(OC)cc2OC)C1=O (stereo not given)	3	-22*	-2	2	-2
O=C(Nc1ccc2ncccc2c1)c1ccccc1	3	15	5	-1	1
Cc1noc(C)c1NC(=O)N(C)C[C@H]1OCCCC[C@H](C)Oc2ccc(NS(=O)(=O)c3ccc(F)cc3)cc2C(=O)N([C@H](C)CO)C[C@@H]1C	134*	-2	-7	3	4
COc1ccc(Cl)cc1NC(=O)CNCc1cccs1	-4	-32*	-10	1	-2
c1ccc(Cn2c(-c3ccccc3)c[n+]3c2SCCC3)cc1	8	-45*	0	-2	0
C[C@H]1CN([C@@H](C)CO)C(=O)c2cc(NC(=O)C3CCCCC3)ccc2O[C@@H]1CN(C)C(=O)Nc1ccc(C(F)(F)F)cc1	-2	1	0	-2	/
COc1ccc(S(=O)(=O)N(C)C[C@H]2OCCCC[C@@H](C)Oc3ccc(NS(=O)(=O)c4ccc(Cl)cc4)cc3C(=O)N([C@H](C)CO)C[C@H]2C)cc1	-31	-2	2	-1	23*
Cc1ccc(-c2ccc([C@@H]3[C@@H](CO)N4CCCCN(S(=O)(=O)c5cccc(C)c5)C[C@@H]34)cc2)cc1	5	/	0	-3	17*

Screening results from PubChem.
